According to ChEMBL document CHEMBL1240310, “Combinatorial chemistry identifies high-affinity peptidomimetics against alpha4beta1 integrin for in vivo tumor imaging” (Nat Chem Biol, 2006):
The source made the active and inactive calls.

How the values were obtained:
Mus musculus [1] = assay: In vivo inhibition of alpha4beta1 integrin expressed in human Molt-4 cells xenografted into mouse at 60 nmol/kg, iv up to 24 hrs by NIRF imaging; type: functional, organism-based
How it was run: (§1)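 Nude (nu/nu) mice bearing subcutaneous shoulder Molt-4 xenografts (about 5 × 10^6 cells injected; tumors 0.5–1.0 cm). Probe made by complexing biotinylated ligand with SA-Alexa Fluor680 at 5:1 molar ratio, 1 h, 4 °C. Given 60 nmol kg-1 i.v. (n = 3). Imaged under pentobarbital anesthesia (60 mg kg-1 i.p.) at 0–44 h; excitation 625 nm, emission 700 nm, 30 s exposure. Tumor vs normal ROI intensities compared.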

CHO [2] = assay: Binding affinity to alpha4beta1 integrin G184A mutant expressed in CHO cells by flow cytometry; type: cell-based
How it was run: (§2)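 CHO cells stably expressing wild-type or single-Ala mutant human α4 paired with endogenous hamster β1. Cells incubated with biotinylated ligand in TBS (1 mM Mn2+), then SA-PE, and read by flow cytometry. Binding normalized to α4 expression measured with mAb B5G10. Mean ± s.d. of triplicates.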

[3] = biological target: T1, Integrin alpha-4/beta-1 (Homo sapiens) (UniProt P05556+P13612); assay: Binding affinity to alpha4beta1 integrin expressed in CHO cells by flow cytometry; type: cell-based
How it was run: (§3)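 Cells (0.5 × 10^6) incubated with biotinylated ligand (100 nM) for 1 h at 4 °C in TBS with 1 mM Mg2+/Mn2+, washed, then stained with SA-PE. Fluorescence of 10,000 cells read by flow cytometry. Integrin-transfected CHO lines as previously described; α4 expression probed with anti-α4 mAb P1H4 plus FITC secondary.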

[4] = biological target: T1, Integrin alpha-4/beta-1 (Homo sapiens); assay: Binding affinity to alpha4beta1 integrin expressed in human K562 cells by flow cytometry; type: cell-based; how it was run: as §3
[5] = biological target: Integrin alpha2/beta1 (Homo sapiens) (UniProt P05556+P17301); assay: Binding affinity to alpha2beta1 integrin expressed in CHO cells by flow cytometry; type: cell-based; how it was run: as §3
[6] = biological target: ITGA6-ITGB1 complex (Homo sapiens) (UniProt P05556+P23229); assay: Binding affinity to alpha6beta1 integrin expressed in CHO cells by flow cytometry; type: cell-based; how it was run: as §3
[7] = biological target: ITGB1-ITGA9 complex (Homo sapiens) (UniProt P05556+Q13797); assay: Binding affinity to alpha9beta1 integrin expressed in CHO cells by flow cytometry; type: cell-based; how it was run: as §3
[8] = biological target: Intercellular adhesion molecule (ICAM-1), Integrin alpha-L/beta-2 (Homo sapiens) (UniProt P20701+P05362+P05107); assay: Binding affinity to alphaLbeta2 integrin expressed in CHO cells by flow cytometry; type: cell-based; how it was run: as §3
[9] = biological target: Integrin alpha-M/beta-2 (Homo sapiens) (UniProt P05107+P11215); assay: Binding affinity to alphaMbeta2 integrin expressed in CHO cells by flow cytometry; type: cell-based; how it was run: as §3
[10] = biological target: T1, Integrin alpha-4/beta-1 (Homo sapiens); assay: Binding affinity to alpha4beta1 integrin transfected human Molt-4 cells by flow cytometry; type: cell-based; how it was run: as §3
[11] = biological target: T1, Integrin alpha-4/beta-1 (Homo sapiens); assay: Binding affinity to alpha4beta1 integrin expressed in human Reh cells by flow cytometry; type: cell-based; how it was run: as §3
[12] = biological target: T1, Integrin alpha-4/beta-1 (Homo sapiens); assay: Binding affinity to alpha4beta1 integrin expressed in human HL-60 cells by flow cytometry; type: cell-based; how it was run: as §3
CHO [13] = assay: Binding affinity to human alpha4 G181A mutant/hamster beta-1 integrin expressed in CHO cells by flow cytometry; type: cell-based; how it was run: as §2
CHO [14] = assay: Binding affinity to human alpha4 P183A mutant/hamster beta-1 integrin expressed in CHO cells by flow cytometry; type: cell-based; how it was run: as §2
CHO [15] = assay: Binding affinity to human alpha4 S185A mutant/hamster beta-1 integrin expressed in CHO cells by flow cytometry; type: cell-based; how it was run: as §2
CHO [16] = assay: Binding affinity to human alpha4 S186A mutant/hamster beta-1 integrin expressed in CHO cells by flow cytometry; type: cell-based; how it was run: as §2
CHO [17] = assay: Binding affinity to human alpha4 Y187A mutant/hamster beta-1 integrin expressed in CHO cells by flow cytometry; type: cell-based; how it was run: as §2
CHO [18] = assay: Binding affinity to human alpha4 W188A mutant/hamster beta-1 integrin expressed in CHO cells by flow cytometry; type: cell-based; how it was run: as §2
CHO [19] = assay: Binding affinity to human alpha4 T189A mutant/hamster beta-1 integrin expressed in CHO cells by flow cytometry; type: cell-based; how it was run: as §2
CHO [20] = assay: Binding affinity to human alpha4 G190A mutant/hamster beta-1 integrin expressed in CHO cells by flow cytometry; type: cell-based; how it was run: as §2
CHO [21] = assay: Binding affinity to human alpha4 S191A mutant/hamster beta-1 integrin expressed in CHO cells by flow cytometry; type: cell-based; how it was run: as §2
CHO [22] = assay: Binding affinity to human alpha4 Y195A mutant/hamster beta-1 integrin expressed in CHO cells by flow cytometry; type: cell-based; how it was run: as §2
CHO [23] = assay: Binding affinity to human alpha4 N196A mutant/hamster beta-1 integrin expressed in CHO cells by flow cytometry; type: cell-based; how it was run: as §2
CHO [24] = assay: Binding affinity to human alpha4 N200A mutant/hamster beta-1 integrin expressed in CHO cells by flow cytometry; type: cell-based; how it was run: as §2
CHO [25] = assay: Binding affinity to human alpha4 K201A mutant/hamster beta-1 integrin expressed in CHO cells by flow cytometry; type: cell-based; how it was run: as §2
CHO [26] = assay: Binding affinity to human alpha4 Y202A mutant/hamster beta-1 integrin expressed in CHO cells by flow cytometry; type: cell-based; how it was run: as §2
CHO [27] = assay: Binding affinity to human alpha4 K203A mutant/hamster beta-1 integrin expressed in CHO cells by flow cytometry; type: cell-based; how it was run: as §2
Mus musculus [28] = assay: In vivo inhibition of alpha4beta1 integrin expressed in human Molt-4 cells xenografted into mouse at 60 nmol/kg, iv up to 44 hrs by NIRF imaging; type: functional, organism-based; how it was run: as §1
[29] = biological target: T1, Integrin alpha-4/beta-1 (Homo sapiens); assay: Inhibition of integrin alpha-4-beta-1-mediated Jurkat cell adhesion to VCAM-1 coated surface by BCECF fluorescence analysis; type: cell-based
[30] = biological target: T1, Integrin alpha-4/beta-1 (Homo sapiens); assay: Inhibition of integrin alpha-4-beta-1-mediated Jurkat cell adhesion to CS-1 coated surface by BCECF fluorescence analysis
[31] = biological target: T1, Integrin alpha-4/beta-1 (Homo sapiens); assay: Binding affinity to alpha4beta1 integrin expressed in peripheral blood lymphocytes; type: cell-based
How it was run: (§4)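 Normal peripheral blood lymphocytes isolated from healthy-donor blood by Ficoll-Paque gradient. Cells (0.5 × 10^6) incubated 1 h at 4 °C with biotinylated ligand (100 nM) in TBS, then SA-PE, and 10,000 cells read by flow cytometry. Mn2+ added for integrin activation where indicated. Activation state checked with anti-β1 LIBS mAb.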

[32] = biological target: T1, Integrin alpha-4/beta-1 (Homo sapiens); assay: Binding affinity to alpha4beta1 integrin expressed in peripheral blood lymphocytes in presence of Mn2+; type: cell-based; how it was run: as §4
CHO [33] = assay: Binding affinity to wild type human alpha4hamster beta-1 integrin expressed […] cells by flow cytometry; type: cell-based; how it was run: as §2

Sequence of Integrin alpha-M/beta-2 (Homo sapiens) (P05107 23-769 limits assumed, other chains not shown): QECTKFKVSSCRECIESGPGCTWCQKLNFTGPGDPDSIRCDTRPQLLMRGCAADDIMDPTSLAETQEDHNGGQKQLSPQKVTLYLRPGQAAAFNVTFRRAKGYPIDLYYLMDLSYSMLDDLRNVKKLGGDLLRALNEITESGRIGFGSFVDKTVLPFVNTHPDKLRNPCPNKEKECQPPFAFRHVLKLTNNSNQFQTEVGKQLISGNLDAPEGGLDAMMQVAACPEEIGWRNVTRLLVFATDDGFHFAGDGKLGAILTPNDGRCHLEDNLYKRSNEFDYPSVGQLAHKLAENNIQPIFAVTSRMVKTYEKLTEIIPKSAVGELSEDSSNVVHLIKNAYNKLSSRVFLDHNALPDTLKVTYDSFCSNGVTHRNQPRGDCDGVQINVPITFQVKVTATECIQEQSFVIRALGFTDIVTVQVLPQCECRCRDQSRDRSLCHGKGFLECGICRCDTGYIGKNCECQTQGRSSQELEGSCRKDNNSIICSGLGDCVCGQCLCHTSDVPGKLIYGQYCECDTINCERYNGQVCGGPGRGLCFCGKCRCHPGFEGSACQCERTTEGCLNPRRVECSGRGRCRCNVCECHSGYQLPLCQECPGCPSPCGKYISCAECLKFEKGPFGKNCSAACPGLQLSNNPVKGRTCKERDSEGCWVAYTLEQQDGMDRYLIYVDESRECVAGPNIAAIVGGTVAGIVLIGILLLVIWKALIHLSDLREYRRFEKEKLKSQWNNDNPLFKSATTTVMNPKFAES

Cc1ccccc1NC(=O)Nc1ccc(CC(=O)N[C@@H](CCCCNC(=O)/C=C/c2cccnc2)C(=O)N[C@@H](CCCC(=O)O)C(=O)NC2(C(=O)NCCOCCOCCNC(=O)CCC(=O)NCCOCCOCCNC(=O)CCC(=O)N[C@@H](CCCCNC(=O)CCCC[C@@H]3SC[C@@H]4NC(=O)N[C@@H]43)C(N)=O)CCCCC2)cc1
inactive: inhibition (Mus musculus [1])

Cc1ccccc1NC(=O)Nc1ccc(CC(=O)N[C@@H](CCCCNC(=O)/C=C/c2cccnc2)C(=O)N[C@@H](CCCC(=O)O)C(=O)NC2(C(N)=O)CCCCC2)cc1
inactive: Activity [5] | Activity [6] | Activity [7] | Activity [8] | Activity [9] | Activity (CHO [17]) | Activity (CHO [18]) | Activity (CHO [20]) | Activity [31]
active: Activity (CHO [2]) | Activity [3] | Activity [4] | Activity [10] | Activity [11] | Activity [12] | Activity (CHO [13]) | Activity (CHO [14]) | Activity (CHO [15]) | Activity (CHO [16]) | Activity (CHO [19]) | Activity (CHO [21]) | Activity (CHO [22]) | Activity (CHO [23]) | Activity (CHO [24]) | Activity (CHO [25]) | Activity (CHO [26]) | Activity (CHO [27]) | inhibition (Mus musculus [28]) | inhibition [29] | inhibition [30] | Activity [32] | Activity (CHO [33])
